Fewer inactive variants are shown than the library holds.
B1: tRNA (parent)
chain: GUUCCGUUGGCGUAAUGGUAACGCGUCUCCCUCCUAAGGAGAAGACUGCGGGUUCGAGUCCCGUACGGAACG

Variants of: B1
Test: yeast fitness relative to wild type (ratio to wild type); higher = fitter; tRNA-Arg(CCU), competitive growth, 37 C, YPD
Method in brief: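 A pool of Saccharomyces cerevisiae strains, each with a tRNA-Arg(CCU) gene variant at the native genomic locus, was competed in YPD at 37°C for 24 hours across six parallel replicates. The variants had been chemically synthesised at a 3% per-site mutation rate over 69 sites, and gene amplicons before and after competition were read by 100-nucleotide paired-end sequencing. Darwinian fitness relative to wild type rested on changes in genotype frequencies. Genotypes required ≥ 100 starting reads, and estimates < 0.5 were set to 0.5.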

Going from C34U G68A to C34U U35C A40G U47C, the yeast fitness falls from 0.774 to ≤ 0.5.

Going from U35C G48A to C34U G39C C49G, the yeast fitness falls from 0.937 to ≤ 0.5.

Going from U35A C62A to U35C G51U C61U, the yeast fitness rises from ≤ 0.5 to 0.53.

First: U35C C55A A69U
Second: C34U C55U A65U
The yeast fitness of the first is lower: ≤ 0.5 for the first, 0.607 for the second.

First: C34G G39U U47G
Second: C34U A37U
The yeast fitness of the first is lower: ≤ 0.5 for the first, 0.535 for the second.

First: U35G A43G U59A
Second: U35A A45G
The yeast fitness of the first is lower: 0.658 for the first, 0.759 for the second.

Compared with U35C C49G A70U, C34U is higher in yeast fitness: 0.563 for the first, 0.707 for the second.

First: U35A U47C C49U C62A A69G
Second: U35C G39C
The yeast fitness of the first is lower: 0.718 for the first, 0.747 for the second.

First: U35C A42C A43G G48A
Second: C34U G38A C61G
The yeast fitness of the first is higher: 0.576 for the first, ≤ 0.5 for the second.

First: C34U A42G
Second: C34G G68A
The yeast fitness of the first is higher: 0.712 for the first, 0.586 for the second.

First: C34G G68C
Second: U35C A36C A40U C61G A69C A70C
The yeast fitness of the first is higher: 0.603 for the first, ≤ 0.5 for the second.

First: C34U C55U C66U
Second: C34U C49U C55U
The yeast fitness of the first is higher: 0.532 for the first, ≤ 0.5 for the second.

Compared with C34G U35G G39A, C34U A40U is higher in yeast fitness: 0.593 for the first, 0.632 for the second.

Compared with C34U A40G, U35A C55A C66A is lower in yeast fitness: 0.729 for the first, ≤ 0.5 for the second.

Compared with C34U A57C, C34U A45C G67U A69C A70C is lower in yeast fitness: 0.553 for the first, ≤ 0.5 for the second.

Going from C34U G39A C62U to C34U G38A, the yeast fitness rises from 0.607 to 0.689.

Compared with C34U C49A A69C, U35G A57G is higher in yeast fitness: ≤ 0.5 for the first, 0.698 for the second.

C34U A37G C62A and U35A A57C U64A G68A cannot be ordered by yeast fitness: ≤ 0.5 for the first, ≤ 0.5 for the second.

Compared with C34U A45U C66U, U35G A45U A57C is lower in yeast fitness: 0.57 for the first, ≤ 0.5 for the second.

First: U35G A40G A57G
Second: C34U U53C C55U
The yeast fitness of the first is higher: 0.548 for the first, ≤ 0.5 for the second.

Going from U35A A36G A40U A42U C55G to U35G G52C G63A, the yeast fitness rises from ≤ 0.5 to 0.551.

Going from U35C A42U C62G to U35A A70G, the yeast fitness rises from 0.546 to 0.588.

First: U35A A70C
Second: U35A A70U
The yeast fitness of the first is lower: 0.769 for the first, 0.787 for the second.

Going from U35C C61U to U35C C61A, the yeast fitness falls from 0.968 to ≤ 0.5.

Going from C34G G50C A69U to C34U C61G C66U, the yeast fitness rises from ≤ 0.5 to 0.595.

First: U35C A45C C49A
Second: C34U U35A A57C G58A A70U
The yeast fitness of the first is lower: ≤ 0.5 for the first, 0.586 for the second.

A36C A37G C49A A69U and U35C C60G C61U cannot be ordered by yeast fitness: ≤ 0.5 for the first, ≤ 0.5 for the second.

First: U35C G48C C55U G56A
Second: U35C C46G
The yeast fitness of the first is lower: 0.573 for the first, 0.906 for the second.

First: U35C C46U
Second: U35C A57C
The yeast fitness of the first is higher: 0.938 for the first, 0.609 for the second.

Compared with U35C A57G, C34G U53C is lower in yeast fitness: 0.739 for the first, 0.578 for the second.

Going from C34U G41A C49G to U35C U47A C49U, the yeast fitness rises from 0.535 to 0.603.

U35A A43C C46U and C34U G44C U53C cannot be ordered by yeast fitness: ≤ 0.5 for the first, ≤ 0.5 for the second.

First: U35C A37C
Second: U35G A45G
The yeast fitness of the first is higher: 0.817 for the first, 0.669 for the second.

Going from U35A G48A to U35G A43G C46U, the yeast fitness rises from 0.644 to 0.702.

Compared with C34U A43U A45U, C34G G41C C60A is higher in yeast fitness: 0.534 for the first, 0.607 for the second.

First: U35G C49G A65C
Second: C34U U47C
The yeast fitness of the first is lower: ≤ 0.5 for the first, 0.67 for the second.

Compared with C34U U47A, C34G C60U is lower in yeast fitness: 0.621 for the first, 0.536 for the second.

Compared with C34G C66U, U35C G38U C46U C55G is lower in yeast fitness: 0.634 for the first, ≤ 0.5 for the second.

First: U35C A36C A40U C61G
Second: C34U A36G
The yeast fitness of the first is lower: ≤ 0.5 for the first, 0.696 for the second.

Going from C34U A36C to C34U U54C A70U, the yeast fitness falls from 0.554 to ≤ 0.5.

U35C A42C G52C U53C G68U and C34U C62A C66U cannot be ordered by yeast fitness: ≤ 0.5 for the first, ≤ 0.5 for the second.

Going from C34G U47C C49U to C34U C49A G67A, the yeast fitness falls from 0.638 to ≤ 0.5.

Compared with U35A G67A, U35A G67C is lower in yeast fitness: 0.714 for the first, 0.657 for the second.

C34U A37U C46A G51A A65U and C34U C55A C62U C66U cannot be ordered by yeast fitness: ≤ 0.5 for the first, ≤ 0.5 for the second.

First: C34G G48C U59C
Second: U35A U53C A57C
The yeast fitness of the first is higher: 0.712 for the first, ≤ 0.5 for the second.

First: U35G A42U A69C
Second: U35G G56A
The yeast fitness of the first is lower: ≤ 0.5 for the first, 0.599 for the second.

Going from C34G C61A to U35C A40U, the yeast fitness rises from 0.613 to 0.856.

First: C34U C46G A70U
Second: C34U U47A C66U
The yeast fitness of the first is higher: 0.601 for the first, ≤ 0.5 for the second.

Compared with U35C A36G A45C, C34G G52C C60G is lower in yeast fitness: 0.825 for the first, ≤ 0.5 for the second.

Compared with C34G C62U, C34G C62A is higher in yeast fitness: 0.639 for the first, 0.64 for the second.

Compared with C34G G48A, U35A C60G C62G is lower in yeast fitness: 0.662 for the first, ≤ 0.5 for the second.

First: C34U G56C
Second: C34U G48C C66U
The yeast fitness of the first is lower: 0.51 for the first, 0.635 for the second.

Going from C34G G50C C55G C60A to C34G G44U C49G C61U A69G, the yeast fitness falls from 0.715 to ≤ 0.5.

Compared with U35C C49U C66U, C34G G44C G58C G68U is lower in yeast fitness: 0.681 for the first, ≤ 0.5 for the second.

First: U35G A70U
Second: U35A G68U
The yeast fitness of the first is higher: 0.674 for the first, 0.6 for the second.

First: U35C A36U
Second: U35A C61A A70U
The yeast fitness of the first is higher: 0.603 for the first, ≤ 0.5 for the second.

C34G U35A G63C and C34G U35G A40U A42G C61G cannot be ordered by yeast fitness: ≤ 0.5 for the first, ≤ 0.5 for the second.

Going from U35C G67A to U35C G67C, the yeast fitness rises from 0.637 to 0.939.

U35C G52C and U35G C61G cannot be ordered by yeast fitness: ≤ 0.5 for the first, ≤ 0.5 for the second.

Compared with C34U C55G G63A, U35G C49G U64A is higher in yeast fitness: ≤ 0.5 for the first, 0.525 for the second.

First: C34U U47A A70U
Second: U35C A43G U54C
The yeast fitness of the first is higher: 0.534 for the first, ≤ 0.5 for the second.

First: U35C A69C
Second: U35C A69U
The yeast fitness of the first is lower: 0.943 for the first, 0.949 for the second.

Compared with U35A U59G, U35A U59A is lower in yeast fitness: 0.62 for the first, 0.591 for the second.

First: C34G U47C
Second: C34U C66U A69U
The yeast fitness of the first is higher: 0.599 for the first, ≤ 0.5 for the second.

Compared with C34U G58C C61A A69U, U35C A70U is higher in yeast fitness: ≤ 0.5 for the first, 0.812 for the second.

Going from U35C A70G to C34U G67C, the yeast fitness falls from 0.781 to 0.723.

C34U A57G C60A and U35A A57U A69U cannot be ordered by yeast fitness: ≤ 0.5 for the first, ≤ 0.5 for the second.

First: U35A C46A C49G G52A C60U A69G
Second: U35C C46U C55G
The yeast fitness of the first is lower: ≤ 0.5 for the first, 0.507 for the second.

First: U35A A65C
Second: U35A A65U
The yeast fitness of the first is higher: 0.781 for the first, 0.757 for the second.

First: U35A A37G
Second: U35C U59C A69U
The yeast fitness of the first is lower: ≤ 0.5 for the first, 0.749 for the second.

Compared with C34G G44C C66A, U35C A65G is higher in yeast fitness: 0.595 for the first, 0.945 for the second.

Going from U35C A65U to C34U A40G A43G C62A A69C, the yeast fitness falls from 0.739 to ≤ 0.5.

C34U G41A U47A G58C G63C G67A and U35C G51C C55U cannot be ordered by yeast fitness: ≤ 0.5 for the first, ≤ 0.5 for the second.

First: U35G G58A
Second: U35G G58C
The yeast fitness of the first is higher: 0.675 for the first, 0.653 for the second.

Compared with U35G C46U, C34U U35C A70C is lower in yeast fitness: 0.628 for the first, ≤ 0.5 for the second.

Compared with C34U U35A C49G, C34G U59G is lower in yeast fitness: 0.57 for the first, 0.534 for the second.

Going from C34G U59A to C34G G39A G50C, the yeast fitness falls from 0.538 to ≤ 0.5.

First: C34G G48A A70U
Second: C34U A69U A70C
The yeast fitness of the first is higher: 0.584 for the first, 0.541 for the second.

C34G G38C U47C C62G A69C and C34U C55U C60A cannot be ordered by yeast fitness: ≤ 0.5 for the first, ≤ 0.5 for the second.

Compared with U35A A36U A45C, C34U G48C is higher in yeast fitness: 0.531 for the first, 0.674 for the second.

Compared with U35C C55G, U35G U54A C62U G68A is lower in yeast fitness: 0.59 for the first, ≤ 0.5 for the second.

Compared with C34U U47G G58C, U35C A40C C61G is lower in yeast fitness: 0.518 for the first, ≤ 0.5 for the second.

U35C U64G C66G and C34U A36G A45U U64A cannot be ordered by yeast fitness: ≤ 0.5 for the first, ≤ 0.5 for the second.

Work on C34U C49A yielded a yeast fitness of 0.585.

— the RNAGym collection of RNA variant scans (doi:10.1126/science.aae0568)
